MC4R antagonist: antagonists of human melanocortin 4 receptor (MC4R); P32245; MC4R-expressing cells, MTII-stimulated cAMP, LANCE TR-FRET; inhibition, % at 6.5 µM; 360,000 tested, 0.48% active; AID 540295;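 active = inhibition above its plate's cutoff, the mean of tested wells on that plate plus 3 SD, cut at about 29% in these data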;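 note: 0% = Melanotan II alone and 100% = Melanotan II plus saturating MCL0020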
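System: U2OS-MC4R stable cell line; Technique: Eu-cAMP/anti-cAMP TR-FRET, emission 671 nm; Repeats: single well per compound; Also added: Melanotan II; Dosing: one concentration, 6.5 µM nominal; Schedule: 30-min compound, 1-h challenge, 1-h detection, room temperature.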
MIN6 prolif: induces beta-cell replication in MIN6 cells; MIN6 cells proliferation, ATPlite luminescence, 48 h; cells starved in 0.2% serum; 100% = growth in 10% serum; proliferation, % at 10 µM; 330,000 tested, 0.29% active;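 active = compounds whose signal lies at least 3.5 SD above the mean of all wells on their plate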;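 note: 0% = DMSO-treated cells in low-serum medium and 100% = 10% serum control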
MC4R ag barr: activates human MC4R beta-arrestin recruitment | U2OS MC4R beta-arrestin complementation, luminescence; percent of melanotan II response, DMSO zero | activation, % at 8.9 µM | 360,000 tested, 0.98% active | AID 540308;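 active = activation above a per-plate cutoff, the mean activation of sample wells on that plate plus 3 SD, cut at about 8% in these data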
HTR2A ag: agonists of mouse serotonin 5-HT2A receptor (HTR2A). activation, % at 7.6 µM. 360,000 tested, 0.66% active. CHO-K1 mHTR2A beta-arrestin complementation, luminescence; percent of 30 µM serotonin response;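 active = activation above a run cutoff, the mean activation of all tested compounds plus 3 SD, cut at about 14% in these data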;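 note: 0% = plate median of compound wells and 100% = 30 µM serotonin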
ANO1 block: mouse TMEM16A channel inhibition, primary screen. normalized B-score (activity score, 25-100; higher = stronger inhibition) at 10 µM. HEK293 TMEM16A/YFP iodide influx fluorescence, ionomycin. 310,000 tested, 1.2% active. AID 588511. Q8BHY3;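 active = ratio plate-corrected score three or more library SD toward inhibition, starting fluorescence score within five deviations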;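 note: score derived from kinetic fluorescence span divided by baseline fluorescence per well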
ANO1 activ: activators or potentiators of mouse TMEM16A chloride channel. Q8BHY3. HEK293 TMEM16A/YFP-H148Q/I152L, iodide quench fluorescence; active compounds read low. B-score at 10 µM. 340,000 tested, 0.3% active. AID 623877;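 active = fluorescence-ratio B-score plate-corrected deviation score at least 3 library SD below zero, with starting fluorescence score within 5 deviations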;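 note: channel opened by trigger with iodide after compound preincubation; score built on the fluorescence ratio of max minus min over baseline; more negative score means more quench and so TMEM16A activation or potentiation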
MOR ag counter: OPRM1 agonism in mouse HTR2A counterscreen | shares compounds with HTR2A ag | U2OS OPRM1 beta-arrestin PathHunter, luminescence; DMSO 0%, DAMGO 9.3 µM 100% | activation, % at 9.3 µM | 2,300 tested, 5.3% active | AID 624380;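 active = mean activation above the mean of DMSO-only wells plus 3 SD, cut at about 0.5% in these data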
Target sequence (P35372 whole entry, looked up): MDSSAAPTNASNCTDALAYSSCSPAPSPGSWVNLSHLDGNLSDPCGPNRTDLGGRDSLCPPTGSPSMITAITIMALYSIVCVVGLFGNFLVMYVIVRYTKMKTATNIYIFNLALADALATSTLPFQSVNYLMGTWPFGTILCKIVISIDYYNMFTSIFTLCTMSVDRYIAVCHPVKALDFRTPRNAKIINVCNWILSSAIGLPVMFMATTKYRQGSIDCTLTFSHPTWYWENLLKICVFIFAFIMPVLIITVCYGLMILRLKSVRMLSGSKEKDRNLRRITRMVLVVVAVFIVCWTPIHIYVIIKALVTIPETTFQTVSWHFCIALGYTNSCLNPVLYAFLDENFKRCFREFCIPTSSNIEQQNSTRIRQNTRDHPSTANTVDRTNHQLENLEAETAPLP
HTR2A ag conf: mouse HTR2A agonism confirmed. 2,300 tested, 19% active. shares compounds with HTR2A ag. CHO-K1 PathHunter beta-arrestin recruitment, luminescence; DMSO 0%, 30 µM serotonin 100%. activation, % at 7.6 µM;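 active = mean activation across triplicates above the hit threshold derived in the original primary screen, cut at about 15% in these data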
Active calls of the source: *. Shown are actives, neighbours in structure and some others; about 3.4% of the full set was active somewhere.

For CSCCCN1CC[C@@H](N2CCN(c3ccccc3F)CC2)[C@H](O)C1 the results were MC4R antagonist 14, MIN6 prolif -2, MC4R ag barr 0, HTR2A ag 8, ANO1 block inactive and ANO1 activ inactive.
`Cc1ccc(Cl)c(NC(=O)COC(=O)c2cc[n+]([O-])cc2)c1Cl` gave MC4R antagonist 4, MIN6 prolif -2, MC4R ag barr 2, HTR2A ag 0 and ANO1 activ inactive.
CCCCNc1c(-c2cc3ccccc3o2)nc2nc(C)cc(C)n12 was read as HTR2A ag 18*, MOR ag counter 0.8* and HTR2A ag conf 5.
Screening COC(=O)c1cc(OC)c(OC)cc1N returned MC4R antagonist 0, MIN6 prolif 2, MC4R ag barr 0, HTR2A ag -2, ANO1 block inactive and ANO1 activ inactive.
Screening O=C(O)C1CCCCC1C(=O)NCCc1c[nH]c2ccccc12 (centres undefined) returned MC4R antagonist 16, MIN6 prolif -3, MC4R ag barr 2, HTR2A ag 38*, ANO1 block inactive, ANO1 activ inactive, MOR ag counter -1 and HTR2A ag conf 15*.
Screening OC(CNCCc1ccccc1)COc1ccc(OCC(O)CNCCc2ccccc2)cc1 (centres undefined) returned MC4R antagonist -5, MIN6 prolif -4, MC4R ag barr -1, HTR2A ag 0, ANO1 block inactive and ANO1 activ inactive.
`O=C(Nc1cccc2ccccc12)c1ccco1` gave HTR2A ag 3.
`O=C(Nc1ccc(F)cc1F)Nc1ccccc1C(=O)NCCN1CCNC1=O` gave MC4R antagonist -2, MIN6 prolif -3, MC4R ag barr -1, HTR2A ag 40*, ANO1 block inactive, ANO1 activ inactive, MOR ag counter 0 and HTR2A ag conf -1.
`O=C(N[C@H](CO)c1ccccc1)[C@H]1O[C@@H](n2ccc(=O)[nH]c2=O)[C@H](O)[C@@H]1O` gave HTR2A ag 15*, MOR ag counter -1 and HTR2A ag conf 0.
COC(=O)Cn1c(CN(C)Cc2ccccc2)nc2c1c(=O)n(C)c(=O)n2C was read as MC4R antagonist 10, MIN6 prolif -2, MC4R ag barr 1, HTR2A ag -3, ANO1 block inactive and ANO1 activ inactive.
`OCC[C@H]1C[C@@H](O)[C@H](O)[C@@]2(Cc3ccccc3CO2)O1` gave MC4R antagonist 2, MIN6 prolif 0, MC4R ag barr -1, HTR2A ag 15*, ANO1 block inactive, ANO1 activ inactive, MOR ag counter -1 and HTR2A ag conf 0.
O=C(Nc1cnc2ccccn2c1=O)c1ccc(F)cc1 was read as MC4R antagonist 6, MIN6 prolif 0, MC4R ag barr -1, HTR2A ag 17*, ANO1 block inactive, ANO1 activ inactive, MOR ag counter -1 and HTR2A ag conf -3.
`CC(C)CCN1C(=O)c2ccccc2C1c1nnnn1-c1ccc2c(c1)OCCO2` (centres undefined) gave HTR2A ag -2.
CCC/C(O)=C1\C(=O)CCCC1=NCCc1ccc(OCC)c(OCC)c1 was read as MC4R antagonist 17, MIN6 prolif 1, MC4R ag barr -1, HTR2A ag 15*, ANO1 block inactive, ANO1 activ inactive, MOR ag counter -1 and HTR2A ag conf -3.
O=C1NC[C@@H](Cc2cccc3ccccc23)N(CC2(c3ccccc3)CC2)C1=O was read as MC4R antagonist -8, MIN6 prolif -7, MC4R ag barr 1, HTR2A ag 16*, ANO1 block inactive, ANO1 activ inactive, MOR ag counter -1 and HTR2A ag conf -2.
`Nc1nonc1C(=O)NCCN=Cc1ccccc1O` gave MC4R antagonist 11, MIN6 prolif -1, MC4R ag barr 1, HTR2A ag 2, ANO1 block inactive and ANO1 activ inactive.
Screening CC(=O)N1CCN(C(=O)c2ccc(S(=O)(=O)Nc3ccccc3Cl)cc2)CC1 returned MC4R antagonist 5, MIN6 prolif 3, MC4R ag barr -3, HTR2A ag 16*, ANO1 block inactive, ANO1 activ inactive, MOR ag counter 0.9* and HTR2A ag conf 6.
Screening COc1ccc(Nc2nc(N3CCN(C)CC3)nc3ccccc23)c(OC)c1 returned MC4R antagonist 3, MIN6 prolif -3, MC4R ag barr -3, HTR2A ag 16*, ANO1 block inactive, ANO1 activ inactive, MOR ag counter 0 and HTR2A ag conf 19*.
`CCc1noc(C)c1C(=O)N(CC)CC(=O)Nc1cc(Cl)ccc1C` gave MC4R antagonist 10, MIN6 prolif -1, MC4R ag barr 2, HTR2A ag 1 and ANO1 activ inactive.
c1ccc(CCN=C2CCCc3c2[nH]c2ccccc32)cc1 was read as MC4R antagonist 1, MIN6 prolif -2, MC4R ag barr 1, HTR2A ag 15*, ANO1 block inactive, ANO1 activ inactive, MOR ag counter 0 and HTR2A ag conf 28*.
`COc1ccc(CCNc2ccc(S(N)(=O)=O)cn2)cc1` gave MC4R antagonist 16, MIN6 prolif 0, MC4R ag barr -1, HTR2A ag 16*, ANO1 block inactive, ANO1 activ inactive, MOR ag counter 0 and HTR2A ag conf -5.
For Cc1ccc(NC(=O)CN(C)C(=O)c2cccc(S(=O)(=O)N3CCc4ccccc43)c2)cc1 the results were MC4R antagonist 13, MIN6 prolif -6, MC4R ag barr 1, HTR2A ag -9 and ANO1 activ inactive.
`CC(C)(C)N(Cc1ccccc1)C(=O)COC(=O)CCN1C(=O)C2CC=CCC2C1=O` (centres undefined) gave MC4R antagonist 5, MIN6 prolif 3, MC4R ag barr -2, HTR2A ag 15*, ANO1 activ inactive, MOR ag counter -1 and HTR2A ag conf -2.

Compound activity: PubChem BioAssay, several laboratories
